# Results from different studies.
# Target: Cannabinoid receptor 2 (CNR2, Homo sapiens, UniProt P34972)
# Observed: ligand displacement
# Method: radioligand
SMILES,setting,Ki [nM]
Cc1nc([C@@](C)(CC2CC2)NC(=O)c2cc(OCC(F)(F)F)c(C3CC3)cn2)no1,cell membranes,76
CCCCCc1cc(O)c2c(c1)OC(C)(C)[C@@H]1CC=C(C)[C@H](O)[C@@H]21,cell membranes,30
NC(=O)[C@@H]1CC(F)(F)CN1C(=O)c1ccc(N2CC(F)(F)C2)c(OCC2CC2)n1,cell membranes,40
CCOC(=O)C(CC)(CCCSCCOCCOCCOCCOCCNC(=O)OC(C)(C)C)NC(=O)c1ccc(C2CC2)c(Cc2ccc(F)cc2)n1 (stereo not drawn),cell membranes,140
CCCCCc1cc2c(c(O)c1C(=O)O)C1C=C(C)CCC1C(C)(C)O2 (stereo not drawn),cell membranes,1650
CCCCCn1cc(C(=O)C2C(C)(C)C2(C)C)c2ccccc21,cell membranes,4.51
CCCCCn1c2ccccc2c2cc(C(=O)NCC3CCN(CC(=O)NC(C)(C)C)CC3)ccc21,,> 5000
CCCC(C)(C)c1ccc2c(c1)OC(C)(C)[C@@H]1CC=C(C)C[C@@H]21,cell membranes,34.9
CCCc1cc(O)c2c(c1)OC(C)(C)c1ccc(C)cc1-2,cell membranes,4780
CCOC(=O)C(CCCOC)NC(=O)c1ccc(C2CC2)c(Cc2ccc(F)cc2)n1 (stereo not drawn),cell membranes,17
CCCCCc1cc(O)c(C/C=C(\C)CCC=C(C)C)c(O)c1C(=O)O,cell membranes,> 10000
C=CCC(CC)(NC(=O)c1ccc(C2CC2)c(Cc2ccc(F)cc2)n1)C(=O)OCC (stereo not drawn),cell membranes,0.8
CCCS(=O)(=O)Oc1ccc(-n2c(-c3ccc(Cl)cc3Cl)nc(C(=O)NN3CCCCC3)c2C)cc1,cell membranes,35
CCOC(=O)[C@](CC)(CCC[S+]([O-])CCOCCOCCNC(=O)OC(C)(C)C)NC(=O)c1ccc(C2CC2)c(Cc2ccc(F)cc2)n1 (stereo partly drawn),cell membranes,29
Cc1c(C(=O)Nc2ccc(F)nc2)nc(-c2ccc(Cl)cc2Cl)n1-c1ccc(OS(=O)(=O)CCC(F)(F)F)cc1,cell membranes,1.4
